The source of these data is ChEMBL document CHEMBL2311246 (Bioorg Med Chem, 2013).

In general, IC50 refers to the midpoint of a concentration-inhibition curve.

In one data set the test system is DU-145. The data set can be described thus: Antiproliferative activity against human DU145 cells after 72 hrs after ATPlite kit assay. The class given is functional, cell-based. Conditions: DU-145, 72 h. Summed up: (§1)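 10,000 cells per well plated, incubated overnight, then exposed to increasing compound concentrations for 72 h. Viability read by ATPlite luminescence. IC50 obtained by linear regression. Prostate lines (DU145, PC-3, LNCaP) are ATCC stocks. LNCaP culture was modified from the earlier method.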
Background: In ATP-based viability assays light output follows the ATP content of the culture.

Data set [1] can be described thus: Antiproliferative activity against human Huh7.5.1 cells after 72 hrs after ATPlite kit assay. The class given is functional, cell-based. The following applies: Huh-7, 72 h. Summed up: as §1
A further data set has as its system LNCaP. Nature of the data set: Antiproliferative activity against human LNCAP cells after 72 hrs after ATPlite kit assay. The class given is functional, cell-based. Summed up:
as §1

Data set [2] has as its system Hepatitis C virus. Nature of the data set: Antiviral activity against HCV JFH1 infected in human Huh7.5.1 cells assessed as reduction in viral proteins at non-cytotoxic concentration after 72 hrs post compound dose by Western blotting method. The format is functional, organism-based. The following applies: Hepacivirus hominis, Huh-7. A general note: Immunoblotting shows a protein as a band on a membrane.

A further data set relates to PC-3. Nature of the data set: Antiproliferative activity against human PC3 cells after 72 hrs after ATPlite kit assay. The format is functional, cell-based. Conditions: PC-3, 72 h. Summed up:
as §1

Data set [3] has as its system Hepatitis C virus. The data set can be described thus: Antiviral activity against HCV JFH1 infected in human Huh7.5.1 cells assessed as reduction in viral proteins after 72 hrs post compound dose by Western blotting method. The format is functional, organism-based, Hepacivirus hominis. Conditions: JFH1, Huh-7, 72 h.
Another data set concerns the target Cytochrome P450 2C9 (Homo sapiens, UniProt P11712). Nature of the data set: Inhibition of CYP2C9 in pooled human liver microsomes assessed as reduction in enzyme-mediated (S)-warfarin 7-hydroxylation by HPLC/MS-MS method. The format is ADME, Microsome. Summed up: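 Pooled HLM (0.1 mg/mL microsomal protein) incubated with (S)-warfarin 4 µM and compound at 1, 10 or 100 µM in 100 mM potassium phosphate, pH 7.4. Vehicle controls held 0.75% MeOH (v/v). Sulfaphenazole 1 µM served as positive control. 7-Hydroxywarfarin measured by HPLC/MS-MS. Means ± SD of triplicate incubations; two-way ANOVA with Tukey post hoc test.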
A general note: Liver microsomes are a subcellular fraction often used to study metabolism.

Activity calls are given as the source filed them. The calls are words filed in the database; no cut-off is given here.

Cytochrome P450 2C9, sequence (P11712 whole entry): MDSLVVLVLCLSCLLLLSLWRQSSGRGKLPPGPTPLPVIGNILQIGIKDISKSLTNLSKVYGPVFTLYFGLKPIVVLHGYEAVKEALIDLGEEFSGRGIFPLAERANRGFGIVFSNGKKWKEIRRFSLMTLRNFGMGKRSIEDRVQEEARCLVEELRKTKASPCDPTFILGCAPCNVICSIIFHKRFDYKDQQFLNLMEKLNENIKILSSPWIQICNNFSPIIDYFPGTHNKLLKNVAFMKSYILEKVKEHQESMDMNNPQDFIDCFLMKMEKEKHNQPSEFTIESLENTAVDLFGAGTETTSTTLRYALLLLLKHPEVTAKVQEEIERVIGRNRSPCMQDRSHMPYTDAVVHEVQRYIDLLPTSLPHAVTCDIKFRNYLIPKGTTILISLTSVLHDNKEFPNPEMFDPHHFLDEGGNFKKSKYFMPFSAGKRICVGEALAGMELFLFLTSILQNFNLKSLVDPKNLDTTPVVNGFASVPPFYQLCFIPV

As to `COc1cc(O)c2c(c1)O[C@H](c1ccc3c(c1)O[C@@H](c1ccc(OC)c(OC)c1)[C@H](CO)O3)[C@@H](O)C2=O`, the IC50 with DU-145 was found to be 10 µM; in data set [1], 13.5 µM; in the data set with LNCaP, 11.3 µM; with PC-3 it was 8.1 µM. In the data set on Hepatitis C virus [2], the outcome was Active.
As to `COc1cc([C@@H]2Oc3cc([C@H]4Oc5cc(O)cc(O)c5C(=O)[C@@H]4O)ccc3O[C@H]2CO)ccc1O` [SILYBIN B], the IC50 with DU-145 turned out to be 61.8 µM; in the data set with Hepatitis C virus [3], 40 µM; in data set [1] it was 56.2 µM; at Cytochrome P450 2C9 it was 8.2 µM; with LNCaP, 69.6 µM; with PC-3, 60.5 µM.
In the case of `COc1cc(OC)c2c(c1)O[C@H](c1ccc3c(c1)O[C@@H](c1ccc(OC)c(OC)c1)[C@H](CO)O3)[C@@H](O)C2=O`, the IC50 worked out at 46.9 µM in the data set on DU-145, 25.5 µM in data set [1], 40.7 µM with LNCaP and 36.3 µM in the data set with PC-3. In addition, the outcome in the data set with Hepatitis C virus [2] was Active.
Consider `COC[C@@H]1Oc2ccc([C@H]3Oc4cc(OC)cc(OC)c4C(=O)[C@@H]3O)cc2O[C@H]1c1ccc(OC)c(OC)c1`, for which the IC50 in the data set on DU-145 was determined as 24 µM; in data set [1], 15.6 µM; in the data set with LNCaP, 30.1 µM; in the data set on PC-3 it was 14.4 µM. Besides, on Cytochrome P450 2C9 (human, microsomes), the “inhibition (INH)” value is listed as “Not Active”. Moreover, the outcome in the data set on Hepatitis C virus [2] was Active.
Take `COC[C@@H]1Oc2ccc([C@H]3Oc4cc(OC)cc(O)c4C(=O)[C@@H]3O)cc2O[C@H]1c1ccc(OC)c(OC)c1`: the 50% inhibitory concentration (IC50) in the data set on DU-145 was 16.8 µM; with LNCaP it was 19.8 µM; in the data set on PC-3, 21.9 µM.
Take `COc1cc(O)c2c(c1)O[C@H](c1ccc3c(c1)O[C@@H](c1ccc(O)c(OC)c1)[C@H](CO)O3)[C@@H](O)C2=O`: the IC50 in the data set with DU-145 turned out to be 19.3 µM; in data set [1] it was 13.3 µM; with LNCaP, 20.1 µM; with PC-3, 16.9 µM. Besides, the outcome in the data set with Hepatitis C virus [2] was Active.
